Screening results from PubChem.
The list is not random: actives were taken first. Their share in the collection is about 2.3%.
TRPC4 act: activators of mouse TRPC4 channel, primary screen, Fluo4 calcium, HEK293 TRPC4beta/mu-opioid cells. Short transient receptor potential channel 4 (Mus musculus), Q9QUQ5. Fluo4 calcium fluorescence; hits give high values. B-score at 10 µM. 310,000 compounds, 0.49% hits;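 active = B-score above 5 SD of library B-scores, and initial fluorescence ratio not above library mean plus 5 SD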;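 note: positive B-score marks a calcium rise read as TRPC4 activation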
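Incubation: 45 min room-temperature Fluo4 loading, 110 s read / System: HEK293 cells stably co-expressing mouse TRPC4beta and mu-opioid receptor / Signal: Fluo4 fluorescence, kinetic / Control set: buffer (low) and maximal DAMGO (high) / Measure: integrated baseline-normalised fluorescence ratio, converted to per-well B score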
TRPC6 activator: mouse TRPC6 channel activators, primary screen, cell-based, HEK293, membrane potential dye | Short transient receptor potential channel 6 (Mus musculus), Q61143 | HEK293-TRPC6 membrane potential dye fluorescence; hits give high values | B-score at 10 µM | 310,000 compounds, 0.13% hits;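 active = B-score of the integrated fluorescence ratio above library mean plus 3 SD, and starting fluorescence ratio within library mean plus 5 SD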;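 note: higher score means more depolarization so channel activation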
TRPC4 inh: inhibitors of mouse TRPC4 channel, primary screen, Fluo4 calcium, HEK293 TRPC4beta/mu-opioid cells; Short transient receptor potential channel 4 (Mus musculus), Q9QUQ5; DAMGO-evoked Fluo4 calcium flux; hits give low values; B-score at 10 µM; 300,000 compounds, 0.39% hits;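 active = B-score over 3 SD under the library average, no early fluorescence shift, positive overall ratio signal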
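Material: HEK293 cells with stable TRPC4beta plus mu-opioid receptor expression / Probe or stimulus: DAMGO in two steps, submaximal then maximal / Compound: single concentration per test compound / Technique: kinetic Fluo4 fluorescence imaging of calcium influx / Read-out: per-well B score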
TRPC6 inh: mouse TRPC6 channel inhibitors, primary screen, cell-based, HEK293, membrane potential dye. 310,000 compounds, 1.1% hits. B-score at 10 µM. ACh-evoked depolarization; hits give low values. Short transient receptor potential channel 6 (Mus musculus), Q61143;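 active = B-score under library mean minus 3 SD, initial fluorescence not abnormally high, positive integrated signal ratio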;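 note: B-score derived from integrated fluorescence ratio over the kinetic read; more negative B-score means stronger inhibition of depolarization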
TRPC4 PAM: positive allosteric modulators of TRPC4, primary screen, cell-based, mouse TRPC4beta, HEK293 mu-opioid, Fluo-4 calcium | Short transient receptor potential channel 4 (Mus musculus), Q9QUQ5 | DAMGO EC20, Fluo-4 Ca2+ flux; hits give high values | B-score at 10 µM | 310,000 compounds, 0.42% hits;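 active = B-score of calcium response area above 5 SD of library B-scores, with initial fluorescence ratio within 5 SD of library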;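 note: B-score of integrated fluorescence ratio over time as area under calcium response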
TRPC4 spec 2: mouse TRPC4 off-target activity of TRPC6 inhibitors, second screen; AID 2776; HEK293 TRPC4/MOR, membrane potential dye fluorescence; channel activated by saturating DAMGO dose; shares compounds with TRPC6 inh; inhibition, % at 10 µM; 920 compounds, 42% hits;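 active = compounds whose fluorescence signal differed from control wells by over 3 SD, either direction, in both duplicate plates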
TRPC4 spec: mouse TRPC4 modulation by TRPC6 hits, confirmation, selectivity assay for TRPC6 inhibitor project, cell-based, HEK293 TRPC4/mu-opioid, membrane potential dye; shares compounds with TRPC6 inh; membrane potential fluorescence; activity change, negative = inhibition, % at 10 µM; 920 compounds, 61% hits;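 active = rise or fall in signal beyond 3 SD of buffer-only wells in both replicate plates, either sign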;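 note: integrated kinetic ratio of fluorescence range over baseline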
HEK293 MPD ctr 2-1: nonspecific membrane potential effects, parental HEK293, confirmation, counter-screen for TRPC6 inhibitor project, cell-based, second counter screen | parental HEK293 membrane potential dye fluorescence; maximal acetylcholine challenge after compound addition | signal change vs control, % at 10 µM | shares compounds with TRPC6 inh | 920 compounds, 31% hits;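 active = membrane potential signal moving either way by over 3 SD of the maximum-effect control, in both duplicate plates, meaning non-specific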
HEK293 MPD ctr-1: membrane potential modulation in parental HEK293, confirmation, counter-screen for TRPC6 inhibitor project, cell-based; parental HEK293 membrane potential dye fluorescence; shares compounds with TRPC6 inh; 920 compounds, 60% hits; membrane potential signal change, % at 10 µM;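 active = membrane potential signal shifting up or down by more than 3 SD of buffer-only wells, on both duplicate plates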
HEK293 MPD ctr-2: parental HEK293 membrane potential modulation, confirmation, counter-screen for TRPC6 modulator project, cell-based. shares compounds with TRPC6 inh. membrane potential dye fluorescence. membrane potential signal change, % at 10 µM. AID 488924, 2010. 2,400 compounds, 51% hits;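 active = membrane potential signal moves up or down beyond 5 SD from buffer-only wells, on both duplicate plates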
HEK293 MPD ctr 2-2: second check of TRPC6 modulator effects in parental HEK293 cells. shares compounds with TRPC6 inh. 2,400 compounds, 14% hits. AID 488926. inhibition, % at 10 µM. membrane potential dye fluorescence; after compound, maximal acetylcholine stimulation;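 active = membrane potential signal drops by more than 5 SD from the mean control signal, in both duplicate plates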;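 note: plate controls were acetylcholine ECmax control wells for no effect and buffer only wells for full effect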
TRPC4 ctr mod: TRPC4 modulation by TRPC6 hit compounds, confirmation, selectivity assay for TRPC6 modulator project, cell-based, HEK293 TRPC4/mu-opioid, membrane potential dye, mouse | membrane potential fluorescence | shares compounds with TRPC6 inh | AID 488927, 2010 | 2,400 compounds, 69% hits | percent change from control (negative = decrease, positive = increase), % at 10 µM;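 active = membrane potential signal moved up or down beyond 5 SD of buffer control wells, in both duplicate plates, actives on both sides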;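 note: plate controls were assay buffer wells for no effect and DAMGO maximal-effect wells for full effect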
TRPC4/MOR inh 2: second selectivity test of TRPC6 modulators against mouse TRPC4; 2,400 compounds, 55% hits; HEK293 TRPC4/mu-opioid, membrane potential dye fluorescence; stimulated with maximal-effect DAMGO; shares compounds with TRPC6 inh; inhibition, % at 10 µM;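 active = drop in membrane potential signal beyond 5 SD of the control wells in both duplicate plates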;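 note: TRPC4 counter screen for TRPC6 hits run under conditions tuned for TRPC6 not TRPC4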
TRPC6 inh conf: mouse TRPC6 channel inhibitors, confirmation, HEK293 cells, membrane potential dye, duplicate | shares compounds with TRPC6 inh | ACh-evoked depolarization | inhibition, % at 10 µM | 3,300 compounds, 43% hits;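 active = fluorescence ratio falls more than 5 SD below the full-stimulation control mean, in both duplicate runs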;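 note: integrated fluorescence ratio of peak minus minimum over baseline after agonist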
TRPC6 act confirm: mouse TRPC6 channel activators, confirmation, HEK293 cells, membrane potential dye, duplicate | activation, % at 10 µM | 2,800 compounds, 11% hits | HEK293-TRPC6 membrane potential dye fluorescence, FDSS | shares compounds with TRPC6 inh;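 active = ratio signal rise beyond 5 SD above unstimulated control wells' mean, seen in both duplicate runs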;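 note: plate controls were buffer EC0 wells for no effect and acetylcholine ECmax response for full effect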
* = called active by the depositor; i = inactive; · = no result given.

SMILES	TRPC4 act	TRPC6 activator	TRPC4 inh	TRPC6 inh	TRPC4 PAM	HEK293 MPD ctr-2	HEK293 MPD ctr 2-2	TRPC4 ctr mod	TRPC4/MOR inh 2	TRPC6 inh conf	TRPC6 act confirm	others
c1ccc(CNc2nc(-c3ccccn3)nc3ccccc23)cc1	i	i	i	-7*	i	-208%*	i	-40%*	62%*	40%*	i
Cc1cccc[n+]1CC(=O)N1c2ccccc2Sc2ccccc21	i	i	i	-11*	i	·	·	·	·	93%*	i	TRPC4 spec 2=i;TRPC4 spec=i;HEK293 MPD ctr 2-1=-12%*;HEK293 MPD ctr-1=i
CCOc1cc(S(=O)(=O)N2CCN(C(=O)c3ccco3)CC2)ccc1F	i	i	i	-5.7*	22*	i	i	42%*	i	38%*	·
CCc1nnc(NC(=O)CC23CC4CC(CC(Br)(C4)C2)C3)s1	i	i	i	i	i	·	·	·	·	·	·
NS(=O)(=O)c1ccc(NN=C2CCN(Cc3ccccc3)CC2)c([N+](=O)[O-])c1	i	i	i	-5.7*	17*	i	i	i	i	i	i
CN1CCN(/N=C/c2nc(-c3cccc([N+](=O)[O-])c3)n3ccccc23)CC1	i	i	i	-5.2*	i	-165%*	i	-30%*	46%*	51%*	i
CNCCCOc1cccc(OC(C)C)c1	i	i	i	i	i	·	·	·	·	·	·
CCN(CC)CCCNc1nc2cc(OC)c(OC)cc2c2nc(-c3cccnc3)nn12	i	i	i	-8*	i	·	·	·	·	77%*	i	TRPC4 spec 2=65%*;TRPC4 spec=-30%*;HEK293 MPD ctr 2-1=-68%*;HEK293 MPD ctr-1=-446%*
CCOC(=O)CN(C)C(=O)C1CCCN1C(=O)OC(C)(C)C (stereo unspecified)	i	i	i	i	i	·	·	·	·	·	·
COc1ccccc1NC(=S)N1CCN(C(=O)C2CCCO2)CC1 (stereo unspecified)	i	i	i	i	i	·	·	·	·	·	·
CCOc1ccc(OCc2ccc(C(=O)N3CCCC3)o2)cc1	i	i	i	i	i	·	·	·	·	·	·
Brc1ccc2nc(-c3c[nH]c4ccccc34)cn2c1	i	i	i	-6.3*	i	i	i	-10%*	54%*	i	i
CCOC(=O)C1=C(COC(=O)COc2ccc(C(=O)CC)cc2)NC(=O)NC1C (stereo unspecified)	i	i	i	i	i	·	·	·	·	·	·
O/N=C/c1cccc[n+]1CCCCCC[n+]1ccccc1/C=N/O	i	i	i	i	i	·	·	·	·	·	·
CCOc1cc(N(CC)CC)ccc1/C=C(/C#N)c1nc2ccccc2[nH]1	126*	16*	i	i	i	295%*	i	46%*	i	i	48%*
Clc1ccc(OCCCN2CCCCC2)c(Br)c1	i	i	i	i	i	·	·	·	·	·	·
N=c1c2c3c(sc2ncn1Cc1ccccc1)CCCC3	i	i	i	-6.5*	i	i	i	-12%*	39%*	i	i
COc1ccc(C=O)cc1Cn1ccnc1	i	i	i	i	i	·	·	·	·	·	·
O=C1c2ccccc2NC(c2ccc(Br)s2)N1O (stereo unspecified)	i	i	i	i	i	·	·	·	·	·	·
COC(=O)c1ccc(N2CCN(C)CC2)c(NC(=O)c2cccnc2)c1	50*	i	i	-8.5*	i	-444%*	84%*	-76%*	56%*	55%*	i
COc1cccc(C(=O)NNS(=O)(=O)c2ccc(C)cc2)c1	i	i	i	i	i	·	·	·	·	·	·
CC(C)c1[nH]nc2c1C(Cc1ccccc1)C(C#N)=C(N)O2 (stereo unspecified)	i	i	i	-6.4*	i	i	i	i	i	i	i
